ChEMBL document CHEMBL1671655, “Anidulafungin is fungicidal and exerts a variety of postantifungal effects against Candida albicans, C. glabrata, C. parapsilosis, and C. krusei isolates” (2009)
Values after ≈ are worked out from the molar mass of the structure shown. Active and inactive are the calls of the source. The calls are words filed in the database; no cut-off is given here. Starred links: 1 amine or outer side, 2 acyl side, 3 side chain; linkers in the order of their positions; H or OH if unused. Positions of bridges follow the written chain, without caps; N, C: chain ends. Non-standard residues stand in square brackets, D forms with d. Residues, ends and D or L forms follow the SMILES beside them. *: point of attachment. pTerphenylCO(4''-OnC5H11) = CCCCCOc1ccc(-c2ccc(-c3ccc(C(=O)*)cc3)cc2)cc1; Orn(4R-OH,5R-OH) = O=C([C@H](C[C@@H](O)[C@@H](O)N[*:3])N[*:1])[*:2]; hTyr(3S-OH,4S-OH) = N[C@H](C(=O)O)[C@H](O)[C@@H](O)c1ccc(O)cc1; Pro(3S-OH,4S-Me) = C[C@H]1CN[C@H](C(=O)O)[C@H]1O; Hyp = O=C(O)[C@@H]1C[C@@H](O)CN1

Legend:
Candida albicans [1] = test: Fungicidal activity against Candida albicans ATCC 90028 assessed as log reduction in bacterial count at 4 times MIC after drug exposure for 1 hr followed by washout measured after 48 hrs in the absence of drug by PAFE study; assay type: functional
Procedure, shortened: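 Starting inoculum ~1 x 10^5 to 5 x 10^5 CFU/ml in MOPS-buffered RPMI 1640 (pH 7.0) with drug at multiples of the CLSI M27-A3 MIC. After 1 h at 35°C, cells washed and centrifuged three times at 1,400 x g for 10 min, then resuspended in warm drug-free RPMI. Shaken at 35°C and plated on SDA at 0–48 h; CFU counted after 48 h. Run twice per isolate; means.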

Candida parapsilosis [2] = test: Increase in susceptibility to calcofluor white in Candida parapsilosis isolate A assessed as cell wall damage at 4 times MIC after 1 hr relative to control; assay type: functional, organism-based
Procedure, shortened: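 Candida given a 1-h anidulafungin pulse in MOPS-buffered RPMI 1640 (pH 7.0) at 35°C, washed three times by centrifugation, and regrown drug-free. Cells collected 8 h later, grown in YPD with 1% glucose to exponential phase, and set to OD599 0.1. Undiluted culture and 10-fold dilutions (4 µl) spotted on YPD plates with calcofluor white, then 30°C for 72 h. Triplicate; compared with no-drug cells.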

Candida albicans [3] = test: Fungicidal activity against Candida albicans ATCC 90028 assessed as log reduction in bacterial count at 16 times MIC after drug exposure for 1 hr followed by washout measured after 48 hrs in the absence of drug by PAFE study; assay type: functional
Procedure, shortened: (§1)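 Inoculum of about 1 x 10^5 to 5 x 10^5 CFU/ml in MOPS-buffered RPMI (pH 7.0), shaken at 35°C and exposed to drug for 1 h. Cells then washed and centrifuged three times and resuspended in drug-free warm RPMI. Samples plated on SDA at 0, 2, 4, 8, 12, 24 and 48 h, with CFU counted after 48 h at 35°C. Run twice per isolate; values are means.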

Candida parapsilosis [4] = test: Fungicidal activity against Candida parapsilosis isolate S assessed as log reduction in bacterial count at 16 times MIC after drug exposure for 1 hr followed by washout measured after 48 hrs in the absence of drug by PAFE study; assay type: functional; conditions: Lodderomyces parapsilosis
Procedure, shortened: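 Inoculum about 1 x 10^5 to 5 x 10^5 CFU/ml in RPMI 1640 (MOPS, pH 7.0) with drug, shaken at 35°C for 1 h. Cells were then washed and centrifuged at 1,400 x g for 10 min (3 cycles) and resuspended in warm drug-free RPMI. Samples plated on SDA at 0, 2, 4, 8, 12, 24 and 48 h; CFU counted after 48 h at 35°C. Run twice per isolate; means.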

Candida parapsilosis [5] = test: Increase in susceptibility to SDS in Candida parapsilosis isolate A assessed as cell wall damage at 4 times MIC after 1 hr relative to control; assay type: functional, organism-based
Procedure, shortened: (§2)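 Cells recovered 8 h after a 1-h drug exposure were grown in YPD with 1% glucose to exponential phase and adjusted to OD599 0.1. Undiluted culture and 10-fold serial dilutions were spotted onto YPD plates containing SDS (0.01 to 0.04%), then incubated 72 h at 30°C. Growth compared with unexposed control cells; triplicate.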

Candida parapsilosis [6] = test: Fungicidal activity against Candida parapsilosis isolate A assessed as log reduction in bacterial count at MIC after 48 hrs by time-kill analysis; assay type: functional; conditions: Lodderomyces parapsilosis
Procedure, shortened: (§3)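 Isolates subcultured twice on SDA, then suspended to 0.5 McFarland and diluted into RPMI 1640 (MOPS, pH 7.0) with or without anidulafungin, giving about 1 x 10^5 to 5 x 10^5 CFU/ml. Tubes were shaken at 35°C. Samples were taken at 0, 2, 4, 8, 12, 24 and 48 h, serially diluted 10-fold, plated on SDA, and CFU counted after 48 h at 35°C. Each isolate was run twice; mean values.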

Candida albicans [7] = test: Inhibition of Candida albicans isolate 1 adherence to human buccal epithelial cells at 4 times MIC after 1 hr by adherence assay relative to control; assay type: functional, Epithelial cell
Procedure, shortened: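 Candida collected 8 h after a 1-h 4x MIC pulse and washout were grown on SDA for 24 h at 35°C. Buccal epithelial cells were pooled from three donors and washed in PBS. Cells (1 x 10^5/ml) were mixed 1:1 by volume with Candida (1 x 10^6/ml) and shaken 1 h at 37°C. Mixtures were filtered, washed, and Gram-stained, and Candida were counted per 100 epithelial cells. Run in duplicate on ≥2 occasions; Student's t test against unexposed controls.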

Candida albicans [8] = test: Antifungal activity against Candida albicans isolate 1 assessed as time period for bacterial growth inhibition at 4 times MIC after 1 hr drug exposure; assay type: functional; procedure, shortened: as §1
Candida parapsilosis [9] = test: Antifungal activity against Candida parapsilosis isolate A assessed as cell wall damage at MIC by Transmission electron microscopy; assay type: functional, organism-based
Procedure, shortened: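 Cells recovered 8 h after a 1-h drug exposure were grown on SDA for 24 h at 35°C. Colonies fixed at 4°C in 0.1 M cacodylate (pH 7.2) with 2% glutaraldehyde and 2% paraformaldehyde, ethanol-dehydrated and embedded in Lowicryl K4M. Thin sections examined by transmission EM.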

Candida albicans [10] = test: Fungicidal activity against Candida albicans isolate 2 assessed as log reduction in bacterial count at MIC after 48 hrs by time-kill analysis; assay type: functional; conditions: isolate 2, 48 h
Procedure, shortened: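 Isolates subcultured twice on SDA, suspended to 0.5 McFarland, giving ~1 x 10^5 to 5 x 10^5 CFU/ml in MOPS-buffered RPMI 1640 (pH 7.0) with or without drug at multiples of MIC (MIC by CLSI M27-A3). Tubes shaken at 35°C with continuous drug. Sampled at 0–48 h, diluted 10-fold and plated on SDA; CFU counted after 48 h at 35°C. Run twice per isolate; means.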

Nakaseomyces glabratus [11] = test: Antifungal activity against Candida glabrata isolate 3 assessed as time period for bacterial growth inhibition at 4 times MIC after 1 hr drug exposure; assay type: functional; procedure, shortened: as §1
Candida parapsilosis [12] = test: Antifungal activity against Candida parapsilosis isolate A assessed as time period for bacterial growth inhibition at 16 times MIC after 1 hr drug exposure; assay type: functional; procedure, shortened: as §1
Nakaseomyces glabratus [13] = test: Antifungal activity against Candida glabrata assessed as time period for bacterial regrowth inhibition after 1 hr drug exposure; assay type: functional
Nakaseomyces glabratus [14] = test: Antifungal activity against Candida glabrata isolate 2 by CLSI M27-A3 broth microdilution method; assay type: functional
Procedure, shortened: (§4)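 CLSI M27-A3 broth microdilution in RPMI 1640 buffered to pH 7.0 with MOPS. Starting inoculum 0.5 x 10^3 to 2.5 x 10^3 cells/ml, incubated at 35°C. MIC read as the lowest concentration giving >50% growth reduction versus control. Each isolate tested on at least three occasions.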

Candida albicans [15] = test: Increase in susceptibility to SDS in Candida albicans isolate 1 assessed as cell wall damage at 16 times MIC after 1 hr relative to control; assay type: functional, organism-based; procedure, shortened: as §2
Candida albicans [16] = test: Antifungal activity against Candida albicans isolate S by CLSI M27-A3 broth microdilution method; assay type: functional; procedure, shortened: as §4
Candida parapsilosis [17] = test: Fungicidal activity against Candida parapsilosis isolate A assessed as log reduction in bacterial count at 16 times MIC after 48 hrs by time-kill analysis; assay type: functional; conditions: Lodderomyces parapsilosis; procedure, shortened: as §3
Candida parapsilosis [18] = test: Antifungal activity against Candida parapsilosis isolate 1 by CLSI M27-A3 broth microdilution method; assay type: functional; conditions: Lodderomyces parapsilosis; procedure, shortened: as §4

Q: What does the source list for `CCCCCOc1ccc(-c2ccc(-c3ccc(C(=O)N[C@H]4C[C@@H](O)[C@@H](O)NC(=O)[C@@H]5[C@@H](O)[C@@H](C)CN5C(=O)[C@H]([C@@H](C)O)NC(=O)[C@H]([C@H](O)[C@@H](O)c5ccc(O)cc5)NC(=O)[C@@H]5C[C@@H](O)CN5C(=O)[C@H]([C@@H](C)O)NC4=O)cc3)cc2)cc1` [ANIDULAFUNGIN] ({pTerphenylCO(4''-OnC5H11)}-[Orn(4R-OH,5R-OH)]T[Hyp][hTyr(3S-OH,4S-OH)]T[Pro(3S-OH,4S-Me)]; lactam 1-C)?
A: log reduction (Candida albicans [1]): 1.89; Activity (Candida parapsilosis [2]): Active; log reduction (Candida albicans [3]): 2.14; log reduction (Candida parapsilosis [4]): 3.05; Activity (Candida parapsilosis [5]): Active; log reduction (Candida parapsilosis [6]): 1.76 log CFU/ml; inhibition (INH) (Candida albicans [7]): 58%; Time (Candida albicans [8]): 8 h; Activity (Candida parapsilosis [9]): Active; log reduction (Candida albicans [10]): 0.89 log CFU/ml; Time (Nakaseomyces glabratus [11]): 8 h; Time (Candida parapsilosis [12]): 8 h; Time (Nakaseomyces glabratus [13]): >=12 hr; MIC (Nakaseomyces glabratus [14]): 0.03 µg/mL (≈ 0.0263 µM); Activity (Candida albicans [15]): Active; MIC (Candida albicans [16]): 0.008 µg/mL (≈ 0.00702 µM); log reduction (Candida parapsilosis [17]): 3.42 log CFU/ml; MIC (Candida parapsilosis [18]): 2 µg/mL (≈ 1.75 µM)
